# Reference: ChEMBL document CHEMBL1138555, “N-acylated and N,N'-diacylated imidazolidine-2-thione derivatives and N,N'-diacylated tetrahydropyrimidine-2(1H)-thione analogues: synthesis and antiproliferative activity” (Eur J Med Chem, 2009)
# What was measured:
# NCI-H460 = assay: Growth inhibition of human NCI-H460 cells after 48 hrs by sulforhodamine B assay; type: functional; settings: NCI-H460, 48 h
# Procedure, shortened: (§1)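 NCI screen panel. Five 10-fold concentrations from 10^-4 to 10^-8 M. Exposure for the last 48 h of a 72 h incubation. Growth estimated by sulforhodamine B protein assay. GI50 is the concentration giving 50% growth inhibition. Where that level was not reached or was exceeded, the value is given as above or below the highest or lowest concentration tested.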
# LOX IMVI = assay: Growth inhibition of human LOXIMVI cells after 48 hrs by sulforhodamine B assay; type: functional; procedure, shortened: as §1
# NCI-H322M = assay: Growth inhibition of human NCI-H322M cells after 48 hrs by sulforhodamine B assay; type: functional; procedure, shortened: as §1
# CAKI-1 = assay: Growth inhibition of human Caki1 cells after 48 hrs by sulforhodamine B assay; type: functional; settings: CAKI-1, 48 h; procedure, shortened: as §1
# BT-549 = assay: Growth inhibition of human BT549 cells after 48 hrs by sulforhodamine B assay; type: functional; settings: BT-549, 48 h; procedure, shortened: as §1
# HT-29 = assay: Growth inhibition of human HT-29 cells after 48 hrs by sulforhodamine B assay; type: functional; settings: HT-29, 48 h; procedure, shortened: as §1
# MOLT-4 = assay: Growth inhibition of human MOLT4 cells after 48 hrs by sulforhodamine B assay; type: functional; settings: MOLT-4, 48 h; procedure, shortened: as §1
# [1] = Growth inhibition of human […] cells after 48 hrs by sulforhodamine B assay; type: functional; procedure, shortened: as §1
# IGROV-1 = assay: Growth inhibition of human IGROV1 cells after 48 hrs by sulforhodamine B assay; type: functional; settings: IGROV-1, 48 h; procedure, shortened: as §1
# SNB-19 = assay: Growth inhibition of human SNB19 cells after 48 hrs by sulforhodamine B assay; type: functional; settings: SNB-19, 48 h
# Procedure, shortened: (§2)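 NCI in vitro panel screen. Compounds tested at five 10-fold dilutions, 10^-4 to 10^-8 M. Cells in 96-well plates were exposed for the last 48 h of a 72 h incubation. Viability/growth was read by sulforhodamine B protein assay. GI50 is the concentration giving 50% growth inhibition. Values beyond the tested range are reported as greater or less than the maximum or minimum concentration.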
# SF-295 = assay: Growth inhibition of human SF295 cells after 48 hrs by sulforhodamine B assay; type: functional; settings: SF-295, 48 h; procedure, shortened: as §1
# SF-268 = assay: Growth inhibition of human SF268 cells after 48 hrs by sulforhodamine B assay; type: functional; settings: SF-268, 48 h; procedure, shortened: as §1
# KM12 = assay: Growth inhibition of human KM12 cells after 48 hrs by sulforhodamine B assay; type: functional; settings: KM12, 48 h; procedure, shortened: as §1
# MT4 = assay: Antiproliferative activity against human MT4 cells assessed as reduction of growth by MTT assay; type: functional, cell-based
# Procedure, shortened: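 MT-4 lymphoblastoid T cells (ATCC) in RPMI 1640 with 10% FCS, penicillin/streptomycin, checked for mycoplasma. 1 × 10⁴ mock-infected cells per well with serial dilutions from a 100 mM DMSO stock. Incubated 4 days at 37 °C, viable cells counted by MTT. IC50 versus untreated controls by linear regression. Mean of three separate experiments.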
# HOP-62 = assay: Growth inhibition of human HOP62 cells after 48 hrs by sulforhodamine B assay; type: functional; settings: HOP-62, 48 h; procedure, shortened: as §1
# SN12C = assay: Growth inhibition of human SN12C cells after 48 hrs by sulforhodamine B assay; type: functional; procedure, shortened: as §2
# K562 = assay: Growth inhibition of human K562 cells after 48 hrs by sulforhodamine B assay; type: functional; settings: K562, 48 h; procedure, shortened: as §1
# T47D = assay: Growth inhibition of human T47D cells after 48 hrs by sulforhodamine B assay; type: functional; procedure, shortened: as §2
# U-251 = assay: Growth inhibition of human U251 cells after 48 hrs by sulforhodamine B assay; type: functional; settings: U-251, 48 h; procedure, shortened: as §2
# M14 = assay: Growth inhibition of human M14 cells after 48 hrs by sulforhodamine B assay; type: functional; settings: M14, 48 h; procedure, shortened: as §1
# SNB-75 = assay: Growth inhibition of human SNB75 cells after 48 hrs by sulforhodamine B assay; type: functional; settings: SNB-75, 48 h; procedure, shortened: as §2
# Malme-3M = assay: Growth inhibition of human MALME-3M cells after 48 hrs by sulforhodamine B assay; type: functional; procedure, shortened: as §1
# TK-10 = assay: Growth inhibition of human TK10 cells after 48 hrs by sulforhodamine B assay; type: functional; settings: TK-10, 48 h; procedure, shortened: as §2
# OVCAR-8 = assay: Growth inhibition of human OVCAR8 cells after 48 hrs by sulforhodamine B assay; type: functional; settings: OVCAR-8, 48 h; procedure, shortened: as §1
# PC-3 = assay: Growth inhibition of human PC3 cells after 48 hrs by sulforhodamine B assay; type: functional; settings: PC-3, 48 h; procedure, shortened: as §1
# RXF 393 = assay: Growth inhibition of human RXF393 cells after 48 hrs by sulforhodamine B assay; type: functional; settings: RXF 393, 48 h; procedure, shortened: as §1
# HOP-92 = assay: Growth inhibition of human HOP92 cells after 48 hrs by sulforhodamine B assay; type: functional; settings: HOP-92, 48 h; procedure, shortened: as §1
# NCI-H23 = assay: Growth inhibition of human NCI-H23 cells after 48 hrs by sulforhodamine B assay; type: functional; settings: NCI-H23, 48 h; procedure, shortened: as §1
# HCT-15 = assay: Growth inhibition of human HCT15 cells after 48 hrs by sulforhodamine B assay; type: functional; settings: HCT-15, 48 h; procedure, shortened: as §1
# SK-OV-3 = assay: Growth inhibition of human SKOV3 cells after 48 hrs by sulforhodamine B assay; type: functional; settings: SK-OV-3, 48 h; procedure, shortened: as §1
# UO-31 = assay: Growth inhibition of human UO31 cells after 48 hrs by sulforhodamine B assay; type: functional; settings: UO-31, 48 h; procedure, shortened: as §2
# OVCAR-4 = assay: Growth inhibition of human OVCAR4 cells after 48 hrs by sulforhodamine B assay; type: functional; settings: OVCAR-4, 48 h; procedure, shortened: as §1
# SK-MEL-28 = assay: Growth inhibition of human SK-MEL-28 cells after 48 hrs by sulforhodamine B assay; type: functional; settings: SK-MEL-28, 48 h; procedure, shortened: as §1
# ACHN = assay: Growth inhibition of human ACHN cells after 48 hrs by sulforhodamine B assay; type: functional; procedure, shortened: as §1
# SK-MEL-2 = assay: Growth inhibition of human SK-MEL-2 cells after 48 hrs by sulforhodamine B assay; type: functional; settings: SK-MEL-2, 48 h; procedure, shortened: as §1
# MDA-MB-435 = assay: Growth inhibition of human MDA-MB-435 cells after 48 hrs by sulforhodamine B assay; type: functional; settings: MDA-MB-435, 48 h; procedure, shortened: as §1
# MDA-MB-231 = assay: Growth inhibition of human MDA-MB-231 cells after 48 hrs by sulforhodamine B assay; type: functional; settings: MDA-MB-231, 48 h; procedure, shortened: as §1
# SK-MEL-5 = assay: Growth inhibition of human SK-MEL-5 cells after 48 hrs by sulforhodamine B assay; type: functional; settings: SK-MEL-5, 48 h; procedure, shortened: as §1
# 786-0 = assay: Growth inhibition of human 786-0 cells after 48 hrs by sulforhodamine B assay; type: functional; settings: 786-0, 48 h; procedure, shortened: as §1
# COLO 205 = assay: Growth inhibition of human COLO205 cells after 48 hrs by sulforhodamine B assay; type: functional; settings: COLO 205, 48 h; procedure, shortened: as §1
# OVCAR-3 = assay: Growth inhibition of human OVCAR-3 cells after 48 hrs by sulforhodamine B assay; type: functional; settings: OVCAR-3, 48 h; procedure, shortened: as §1
# SR = assay: Growth inhibition of human SR cells after 48 hrs by sulforhodamine B assay; type: functional; procedure, shortened: as §2
# HCT-116 = assay: Growth inhibition of human HCT116 cells after 48 hrs by sulforhodamine B assay; type: functional; settings: HCT-116, 48 h; procedure, shortened: as §1
# EKVX = assay: Growth inhibition of human EKVX cells after 48 hrs by sulforhodamine B assay; type: functional; procedure, shortened: as §1
# UACC-62 = assay: Growth inhibition of human UACC62 cells after 48 hrs by sulforhodamine B assay; type: functional; settings: UACC-62, 48 h; procedure, shortened: as §2
# SW-620 = assay: Growth inhibition of human SW620 cells after 48 hrs by sulforhodamine B assay; type: functional; settings: SW-620, 48 h; procedure, shortened: as §2
# A549 = assay: Growth inhibition of human A549 cells after 48 hrs by sulforhodamine B assay; type: functional; settings: A549, 48 h; procedure, shortened: as §1
# HL-60(TB) = assay: Growth inhibition of human HL-60(TB) cells after 48 hrs by sulforhodamine B assay; type: functional; settings: HL-60, 48 h
# Procedure, shortened: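 NCI 60-cell-line screen protocol: cells exposed to compound at five 10-fold dilutions from 10^-4 to 10^-8 M for the last 48 h of a 72 h incubation. Sulforhodamine B protein assay estimated viability/growth. GI50 (50% growth inhibition) derived; where not reached or exceeded, reported as greater or less than the highest or lowest concentration tested.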
# UACC-257 = assay: Growth inhibition of human UACC257 cells after 48 hrs by sulforhodamine B assay; type: functional; settings: UACC-257, 48 h; procedure, shortened: as §2
# NCI/ADR-RES = assay: Growth inhibition of human NCI/ADR-RES cells after 48 hrs by sulforhodamine B assay; type: functional; procedure, shortened: as §1
smiles,measurement,setting,value
CC(=O)C(=CN1CCN(C(=O)c2ccco2)C1=S)C(C)=O,GI50,NCI-H460,1.5 µM
same,GI50,LOX IMVI,2.1 µM
same,GI50,NCI-H322M,4.7 µM
same,GI50,CAKI-1,5.2 µM
same,GI50,BT-549,14 µM
same,GI50,HT-29,17.1 µM
same,GI50,MOLT-4,8.2 µM
same,GI50,[1],2.7 µM
same,GI50,IGROV-1,3.6 µM
same,GI50,SNB-19,30.1 µM
same,GI50,SF-295,21.7 µM
same,GI50,SF-268,2.6 µM
same,GI50,KM12,2.8 µM
same,IC50,MT4,4 µM
same,GI50,HOP-62,22 µM
same,GI50,SN12C,2.6 µM
same,GI50,K562,38.4 µM
same,GI50,T47D,3.7 µM
same,GI50,U-251,4.8 µM
same,GI50,M14,4 µM
same,GI50,SNB-75,9 µM
same,GI50,Malme-3M,20.7 µM
same,GI50,TK-10,4.2 µM
same,GI50,OVCAR-8,8.2 µM
same,GI50,PC-3,4.8 µM
same,GI50,RXF 393,1.8 µM
same,GI50,HOP-92,11.7 µM
same,GI50,NCI-H23,16.4 µM
same,GI50,HCT-15,2.2 µM
same,GI50,SK-OV-3,20 µM
same,GI50,UO-31,2.9 µM
same,GI50,OVCAR-4,10.6 µM
same,GI50,SK-MEL-28,3.9 µM
same,GI50,ACHN,2.9 µM
same,GI50,SK-MEL-2,3.3 µM
same,GI50,MDA-MB-435,12.6 µM
same,GI50,MDA-MB-231,2.6 µM
same,GI50,SK-MEL-5,16.6 µM
same,GI50,786-0,5.3 µM
same,GI50,COLO 205,23.4 µM
same,GI50,OVCAR-3,11.4 µM
same,GI50,SR,2.3 µM
same,GI50,HCT-116,4.1 µM
same,GI50,EKVX,11.2 µM
same,GI50,UACC-62,5.5 µM
same,GI50,SW-620,14.6 µM
same,GI50,A549,11.2 µM
same,GI50,HL-60(TB),5.8 µM
same,GI50,UACC-257,2.5 µM
same,GI50,NCI/ADR-RES,23.2 µM
